According to ChEMBL document CHEMBL3352597, “Heck products of parthenolide and melampomagnolide-B as anticancer modulators that modify cell cycle progression” (Eur J Med Chem, 2014):

Experiments:
Assay type in all cases: functional
HL-60(TB) = test: Anticancer activity against human HL-60(TB) cells
Outline: (§1)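 NCI 60 human cancer cell line panel, multiple-dose testing at five concentrations (10^-4, 10^-5, 10^-6, 10^-7 and 10^-8 M). Dose-response curves plot cytotoxic effect against log10 of drug concentration for each cell line. GI50 is the molar concentration giving 50% growth inhibition; LC50 is the concentration killing 50% of cells.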

NCI-H522 = test: Anticancer activity against human NCI-H522 cells; outline: as §1
[1] = Anticancer activity against human COLO205 cells; outline: as §1
[2] = Anticancer activity against human SF295 cells; outline: as §1
SK-MEL-5 = test: Anticancer activity against human SK-MEL-5 cells; outline: as §1
DU-145 = test: Anticancer activity against human DU145 cells after 48 hrs; settings: DU-145, 48 h; outline: as §1
[3] = read-out: LC50 (the source's name)

Work on C/C1=C\CC[C@@]2(C)O[C@@H]2[C@H]2OC(=O)/C(=C/c3ccsc3)[C@@H]2CC1 yielded a GI50 (HL-60(TB)) of 21.7 µM, a CC50 (HL-60(TB); [3]) of 99.9 µM and a GI50 (NCI-H522) of 5.44 µM. It also gave a CC50 (NCI-H522; [3]) of 59.7 µM, a GI50 ([1]; COLO 205) of 22.6 µM and a CC50 ([1]; COLO 205, read-out: LC50 (the source's name)) of 90.9 µM. The GI50 ([2]; SF-295) was 28.5 µM, the CC50 ([2]; SF-295, read-out: LC50 (the source's name)) was greater than 100 µM and the GI50 (SK-MEL-5) was 16.3 µM. It also gave an LC50 (SK-MEL-5) of 60.4 µM, a GI50 (DU-145) of 25.7 µM and a CC50 (DU-145; [3]) greater than 100 µM.
